Data set [1] deals with MS2 coat protein. The experiment in a line: apparent Kd, MS2 coat protein; higher = weaker binding; RNA-MaP array; theophylline 2 mM where present. In a few lines:
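Stalled E. coli RNA polymerase transcribed each design on Illumina sequencing-chip clusters. The clusters were titrated with SNAP-549-labelled MS2 coat protein, starting at 0.7 or 1.5 nM and doubling up to 3 µM, first without ligand and then with constant ligand, in 100 mM Tris-HCl pH 7.5, 80 mM KCl, 4 mM MgCl2, BSA, DTT, yeast tRNA and Tween-20. Green signal was normalised to red-channel RNA signal and to the control-cluster median Fmax. The apparent Kd is the median of filtered binding-curve fits made for each cluster.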

The test system of data set [2] is MS2 coat protein. As to the kind of experiment: apparent Kd, MS2 coat protein; higher = weaker binding; RNA-MaP array. In a few lines: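 Designs measured on fewer than 10 clusters were excluded from the data. The rest were RNAs transcribed from sequenced DNA templates on an Illumina sequencing chip and incubated at room temperature, with or without input ligand, with fluorescently labeled MS2 coat protein at 1.5 nM to 3 μM for 0.8–1.5 h at the lowest to 10–20 min at the highest concentrations. Apparent Kd is the median of the per-cluster binding-curve fits.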

Setting [3] is: designed as: ON switch for theophylline, no ligand.
Where [4] appears, read: ligand present: theophylline, designed as: ON switch for theophylline.
Setting [5] is: designed as: ON switch for flavin mononucleotide, no ligand.
[6] abbreviates: ligand present: flavin mononucleotide, designed as: ON switch for flavin mononucleotide.
The mark [7] stands for this setting: designed as: OFF switch for flavin mononucleotide, no ligand.
Where [8] appears, read: ligand present: flavin mononucleotide, designed as: OFF switch for flavin mononucleotide.

As usually defined, the apparent Kd is a dissociation constant that holds for the conditions of the assay. On to “GGCACUCUGUAAGAUACCAGACGUCGGUGCUUACAUGAGGAUCACCCAUGUUGCUUUUUAGUCCCUUGGCAGCUUCGGAUAACCA”, for which the “apparent Kd” value was 121 nM in the data set on MS2 coat protein [1] (setting [3]) and 147 nM in the data set with MS2 coat protein [1] (setting [4]).

As to “GGCCGGUGCGCUUUGAAGCGACGGCGUGAUACCAGAUGUAAGAGCGUCCCUUGGCAGCACGUUUACAUGAGGAUCACCCAUGUCU”, the “apparent Kd” value in the data set with MS2 coat protein [1] (setting [3]) came to 196 nM; in the data set with MS2 coat protein [1] (setting [4]) it was 131 nM.

For “AGCAUGUUAUCAGAUACCAGACAUCUUUUUUUACGUAUUACAUGAGGAUCACCCAUGUUGGUCCCUUGGCAGCUGAAAUAUUUCA”, the “apparent Kd” value was 203 nM with MS2 coat protein [1] (setting [3]) and 31.9 nM with MS2 coat protein [1] (setting [4]).

As for “ACGGAGAUUGCUAAAUGUUGGCGAGCGGAUACCAGCCUAUUAUUGGGCCCUUGGCAGCCGACAUGAGGAUCACCCAUGUAAACAA”, the “apparent Kd” value is 79 nM with MS2 coat protein [1] (setting [3]) and 126 nM with MS2 coat protein [1] (setting [4]).

Take “AUUAAUUGUCGUGAUACCAGACUUACAUGAGGAUCACCCAUGUUACUUAAGAUUUUUGUUGUCCCUUGGCAGCACUUUUUAAUUA”: the “apparent Kd” value came out at 24.1 nM in the data set with MS2 coat protein [1] (designed as: OFF switch for theophylline, no ligand) and 18.9 nM with MS2 coat protein [1] (ligand present: theophylline, designed as: OFF switch for theophylline).

“UGAUCCUAGACUGAUACCAGUCAUGAGUACAUGAGGAUCACCCAUGUCCAGGGACUCAAUGACCCUUGGCAGCAGAACCUAGUUC”: the “apparent Kd” value with MS2 coat protein [1] (setting [3]) worked out at 193 nM; with MS2 coat protein [1] (setting [4]), 147 nM.

As to “UACAUGAGGAUCACCCAUGUAAGGUGAGAUACCAGUGAUAUGCUACACCCUUGGCAGCUCACGGCUGACUAUCAGCACACAUGUA”, the “apparent Kd” value in the data set with MS2 coat protein [1] (setting [3]) worked out at 27 nM; with MS2 coat protein [1] (setting [4]), 16.3 nM.

Consider “UCAAUAUGUCGUUGACAUGAGGAUCACCCAUGUACUAACUAGCAGGAUAUCGUGAUUAACCCUACCGAGAAGGGCUGUUGUAUU”, for which the figures for the “apparent Kd” value with MS2 coat protein [2] (setting [5]) and in the data set with MS2 coat protein [2] (setting [6]) were 40.7 nM and 34.9 nM, respectively.

Regarding “CCUCCUCAUCGAGGAUAUUGGGUCUGACCUCCAUUUAGACAUGAGGAUCACCCAUGUAAAGUGUCCAAGAAGGCGAUACCGGGA”, the “apparent Kd” value with MS2 coat protein [2] (setting [5]) was determined as 817 nM; with MS2 coat protein [2] (setting [6]), 648 nM.

Turning to “AAUGGGCGAGUAGAGCAUAAUUUCCACUCCCGAGGACCGGUACGGCCGCCACUCGUUCGCUCACAUGAGGAUCACCCAUGUGGUC”, the “apparent Kd” value with MS2 coat protein [2] (designed as: OFF switch for tryptophan, no ligand) was determined as 32.3 nM; in the data set on MS2 coat protein [2] (ligand present: tryptophan, designed as: OFF switch for tryptophan), 57.2 nM.

For the sequence “AAAUAAACCGAGGAUAUUAGAUUAGCAUACGAUUAAGAAGGCGGAACAUGAGGAUCACCCAUGUUGGGAGGUCU”, the “apparent Kd” value came out at 67.8 nM with MS2 coat protein [2] (setting [7]) and 211 nM with MS2 coat protein [2] (setting [8]).

Consider “UACUGCAAACAGAAGGUUGGAAGUCGGUUCUCCAAAGGAUAUGUACAUGAGGAUCACCCAUGUGCGCAAAUCGCACAGAGGAGG”, for which the entries for the “apparent Kd” value in the data set with MS2 coat protein [2] (setting [7]) and with MS2 coat protein [2] (setting [8]) were 14.6 nM and 36.9 nM, respectively.

As for “AUUAAUUCAGGAUAUACAUGAGGAUCACCCAUGUGGCGAAAGAACAUAUAGGAAACAAGUAGAAGGGAAUAGAU”, the “apparent Kd” value amounted to 17.9 nM in the data set on MS2 coat protein [2] (setting [7]) and 16.4 nM with MS2 coat protein [2] (setting [8]).

Take “AAAGAAAACGGAGGAUAUAGAAAUCCGAAUCCAAACCCGCCAACAUGAGGAUCACCCAUGUGCUUCUAGAAGGCCGAAUGCUAC”: the “apparent Kd” value was found to be 19.8 nM in the data set on MS2 coat protein [2] (setting [5]) and 17 nM with MS2 coat protein [2] (setting [6]).

As for “GAUCUAUCAGGAUAUAAGGCCUUGAACAUGAGGAUCACCCAUGUCCUCUUGGUUGCCGCGUUAGAAGGGAUGUGUU”, the “apparent Kd” value is 202 nM in the data set on MS2 coat protein [2] (setting [7]) and 171 nM in the data set with MS2 coat protein [2] (setting [8]).

With “ACAUGAGGAUCACCCAUGUUCUCAAGUAUAAUAGAUAAAUCAAGAAGGGCUAAUCGACCGAAUAAGCAGGAUAUUGUGAUAUGG”, the results for the “apparent Kd” value in the data set with MS2 coat protein [2] (setting [7]) and in the data set with MS2 coat protein [2] (setting [8]) were 18.3 nM and 21.2 nM, respectively.

With “CUAGAACAUGAGGAUCACCCAUGUCAGGAUAUUCUUGGAUGCAUCCAAGCGAAAACAAGAAGAAGGGACGUAUA”, the “apparent Kd” value with MS2 coat protein [2] (setting [7]) stood at 10.8 nM; in the data set on MS2 coat protein [2] (setting [8]) it was 10.4 nM.

For “CAGCCACAUGAGGAUCACCCAUGUGAUGAUACCAGCUUCGUCUUAAGCCCUUGGCAGCAUAUCUCUUUGUUCUCAUACAUAGCAU”, the “apparent Kd” value was determined as 11.1 nM with MS2 coat protein [2] (setting [3]) and 12.3 nM with MS2 coat protein [2] (setting [4]).

“UACGUAUUAGGAGGAUAUGGCCCUCAUCUUUGACAUGAGGAUCACCCAUGUGGACAUUACGCCACCCAGAAGGCCUUGCUCGGA”: the results for the “apparent Kd” value in the data set with MS2 coat protein [2] (setting [7]) and in the data set on MS2 coat protein [2] (setting [8]) were 468 nM and 344 nM, respectively.

As for “CUCUGCUACCGGACUGGUUGGACAUGAGGAUCACCCAUGUACGAGGAUAUACGAAGAAGAACCAGGUAGAAGGCGUUUGGGUAC”, the entries for the “apparent Kd” value in the data set on MS2 coat protein [2] (setting [7]) and in the data set with MS2 coat protein [2] (setting [8]) were 14.4 nM and 28.1 nM, respectively.

For the sequence “AGCCAAUAAGGAUAUACAUUUAGAGAUCAUCGUACAAAGUAACAUGAGGAUCACCCAUGUAGAAGGUAUGCAGC”, the “apparent Kd” value turned out to be 10.2 nM in the data set with MS2 coat protein [2] (setting [7]) and 11.3 nM with MS2 coat protein [2] (setting [8]).

As for “GUACCUCCCAAAGGAUAUGGACCGCAGACAUGAGGAUCACCCAUGUAGGACGCACUGUUUGCGCGCCAGAAGGUUGUUAAUCGC”, the “apparent Kd” value amounted to 98.5 nM in the data set with MS2 coat protein [2] (setting [7]) and 73.2 nM in the data set with MS2 coat protein [2] (setting [8]).
